# Source: ChEMBL document CHEMBL4265971, “Modified carbazoles destabilize microtubules and kill glioblastoma multiform cells” (Eur J Med Chem, 2018)
# Active and inactive are the calls of the source. No cut-off for these calls is given here.
# What was measured:
# [1] = system: GBM; assay: Cytotoxicity against patient-derived proneural GBM cells after 72 hrs by WST-1 assay; type: functional, cell-based; conditions: Homo sapiens
# In short: (§1)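 Viability read with WST-1 72 h after treatment with increasing concentrations; DMSO vehicle 0.1% final. T98G and HepG2 grown in DMEM/10% FBS/pen-strep at 37 °C, 5% CO2. Patient-derived GBM cells (WHO grade IV; proneural, classical, mesenchymal) grown in NeuroCult NSA with B-27, 20 ng/mL EGF and 20 ng/mL FGF2. EC50 from curve fit, reported only when extrapolable. Mean of ≥3 independent experiments in triplicate.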
# [2] = organism: Bos taurus; assay: Inhibition of [3H]colchicine binding to bovine brain tubulin at 5 uM after 1 hr liquid scintillation counting assay relative to control
# [3] = system: GBM; assay: Cytotoxicity against patient-derived classical GBM cells after 72 hrs by WST-1 assay; type: functional, cell-based; conditions: Homo sapiens; in short: as §1
# [4] = system: HepG2; assay: Cytotoxicity against human HepG2 cells assessed as cell killing at 5.6 uM after 72 hrs by WST-1 assay relative to control; type: functional
# In short: (§2)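 Maximal killing is the largest % loss of viability against 0.1% DMSO vehicle, read by WST-1 72 h after treatment, at the stated concentration. T98G/HepG2 grown in DMEM/10% FBS; patient-derived GBM grown in NeuroCult NSA with B-27, EGF and FGF2 (20 ng/mL each). Mean ± SEM of ≥3 independent experiments in triplicate.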
# [5] = system: GBM; assay: Cytotoxicity against patient-derived mesenchymal GBM cells assessed as cell killing at 10 uM after 72 hrs by WST-1 assay relative to control; type: functional, Homo sapiens
# In short: (§3)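 Patient-derived GBM cells come from freshly resected WHO grade IV tumours. They are subtyped proneural, classical or mesenchymal and kept in NeuroCult NSA medium with B-27, 20 ng/mL EGF and 20 ng/mL FGF2. Cells were treated with increasing compound concentrations (DMSO 0.1% final). Viability was read by WST-1 after 72 h. Maximal killing is the largest % reduction versus vehicle. Mean of ≥3 independent experiments in triplicate.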
# [6] = system: GBM; assay: Cytotoxicity against patient-derived classical GBM cells assessed as cell killing at 5.6 uM after 72 hrs by WST-1 assay relative to control; type: functional, Homo sapiens; in short: as §3
# [7] = Inhibition of bovine brain t in presence of 0.4 mM GTP; set-up: species or system Bos taurus
# [8] = Induction of bovine brain microtubule destabilization assessed as increase in free tubulin levels after 15 mins by Coomassie G-250 staining-based polyacrylamide gel electrophoresis method; set-up: species or system Bos taurus
# In short: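 Bovine brain tubulin purified, polymerized into MTs and sheared. Sheared MTs incubated with compound at 37 °C for 15 min, then centrifuged 10 min at 42,000 rpm at 37 °C. Supernatant (free tubulin) and pellet (MT) run on polyacrylamide gels. EC50 from representative experiments repeated three times.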
# [9] = system: GBM; assay: Cytotoxicity against patient-derived proneural GBM cells assessed as cell killing at 5.6 uM after 72 hrs by WST-1 assay relative to control; type: functional, Homo sapiens; in short: as §3
# [10] = system: GBM; assay: Cytotoxicity against patient-derived mesenchymal GBM cells after 72 hrs by WST-1 assay; type: functional, cell-based; conditions: Homo sapiens; in short: as §1
# [11] = system: T98G; assay: Cytotoxicity against human T98G cells assessed as cell killing at 1 uM after 72 hrs by WST-1 assay relative to control; type: functional; in short: as §2
# [12] = system: T98G; assay: Cytotoxicity against human T98G cells after 72 hrs by WST-1 assay; type: functional, cell-based; in short: as §1
# [13] = system: T98G; assay: Cytotoxicity against human T98G cells assessed as cell killing at 10 uM after 72 hrs by WST-1 assay relative to control; type: functional; in short: as §2
# [14] = system: T98G; assay: Cytotoxicity against human T98G cells assessed as cell killing at 3 uM after 72 hrs by WST-1 assay relative to control; type: functional; in short: as §2
# [15] = system: GBM; assay: Cytotoxicity against patient-derived classical GBM cells assessed as cell killing at 3 uM after 72 hrs by WST-1 assay relative to control; type: functional, Homo sapiens; in short: as §2
# [16] = system: SF-295; assay: Cytotoxicity against human SF295 cells after 48 hrs by sulforhodamine B assay; type: functional, cell-based
# [17] = system: HepG2; assay: Cytotoxicity against human HepG2 cells after 72 hrs by WST-1 assay; type: functional, cell-based; conditions: HepG2, 72 h; in short: as §1
# [18] = system: COLO 205; assay: Cytotoxicity against human COLO205 cells after 48 hrs by sulforhodamine B assay; type: functional, cell-based
# [19] = system: HCC 2998; assay: Cytotoxicity against human HCC2998 cells after 48 hrs by sulforhodamine B assay; type: functional, cell-based
# [20] = system: HT-29; assay: Cytotoxicity against human HT-29 cells after 48 hrs by sulforhodamine B assay; type: functional, cell-based
# [21] = system: GBM; assay: Cytotoxicity against patient-derived mesenchymal GBM cells assessed as cell killing at 1 uM after 72 hrs by WST-1 assay relative to control; type: functional, Homo sapiens; in short: as §2
# [22] = system: SF-539; assay: Cytotoxicity against human SF539 cells after 48 hrs by sulforhodamine B assay; type: functional, cell-based
# [23] = system: T98G; assay: Cytotoxicity against human T98G cells assessed as cell killing at 100 nM after 72 hrs by WST-1 assay relative to control; type: functional
# In short: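 T98G human GBM cells (ATCC, STR-authenticated, under 6 months in culture) grown in DMEM with 10% FBS and penicillin/streptomycin, 37 °C, 5% CO2. Exposed to increasing compound concentrations in DMSO (0.1% final) for 72 h, then WST-1 viability read. Maximal killing is the largest % viability reduction versus vehicle over the concentrations tested. Mean of ≥3 independent experiments in triplicate.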
# [24] = system: GBM; assay: Cytotoxicity against patient-derived proneural GBM cells assessed as cell killing at 1 uM after 72 hrs by WST-1 assay relative to control; type: functional, Homo sapiens; in short: as §2
# [25] = system: GBM; assay: Cytotoxicity against patient-derived classical GBM cells assessed as cell killing at 1 uM after 72 hrs by WST-1 assay relative to control; type: functional, Homo sapiens; in short: as §2
# [26] = system: HepG2; assay: Cytotoxicity against human HepG2 cells assessed as cell killing at 0.6 uM after 72 hrs by WST-1 assay relative to control; type: functional; in short: as §2
# [27] = organism: Bos taurus; assay: Inhibition of [3H]colchicine binding to bovine brain tubulin at 1 uM after 1 hr liquid scintillation counting assay relative to control
# [28] = system: HepG2; assay: Cytotoxicity against human HepG2 cells assessed as cell killing at 10 uM after 72 hrs by WST-1 assay relative to control; type: functional; in short: as §2
# [29] = system: GBM; assay: Cytotoxicity against patient-derived mesenchymal GBM cells assessed as cell killing at 3 uM after 72 hrs by WST-1 assay relative to control; type: functional, Homo sapiens; in short: as §2
compound,measurement,setting,value
CCn1c2ccccc2c2cc(C(=O)N3CCCc4ccccc43)ccc21,EC50,[1],613 nM
same,inhibition,[2],41%
same,EC50,[3],846 nM
same,%max,[4],8.3%
same,%max,[5],97.2%
same,%max,[6],98.6%
same,IC50,[7],4400 nM
same,EC50,[8],5300 nM
same,%max,[9],98.9%
same,EC50,[10],1820 nM
same,%max,[11],89%
same,EC50,[12],757 nM
Cc1ccc(C(=O)c2ccc3c(c2)c2ccccc2n3CC(F)(F)F)c2ccccc12,%max,[13],35.6%
same,EC50,[12],5600 nM
CCn1c2ccc(C(=O)c3ccc(C)c4ccccc34)cc2c2ccc(OC)cc21,%max,[13],71.6%
same,EC50,[12],2600 nM
CCn1c2ccccc2c2cc(C(=S)c3ccc(C)c4ccccc34)ccc21,%max,[14],-17%
same,EC50,[12],> 10000 nM
CCn1c2ccccc2c2cc(C(=O)c3ccc(Cl)cc3)ccc21,%max,[13],71.1%
same,EC50,[12],1500 nM
CCn1c2ccccc2c2cc(C(=O)c3ccc(F)cc3)ccc21,%max,[13],54.8%
same,EC50,[12],8000 nM
CCn1c2ccccc2c2cc(C(=O)N3CCN(C)CC3)ccc21,%max,[13],13.2%
same,EC50,[12],> 10000 nM
CCn1c2ccccc2c2cc(C(=O)c3ccc(C)cc3)ccc21,%max,[14],83.6%
same,EC50,[12],993 nM
CCn1c2ccccc2c2cc(C(=O)c3cccc4cccnc34)ccc21,%max,[13],60%
same,EC50,[12],8800 nM
CCn1c2c(c3ccccc31)CN(C(=O)c1ccc(C)c3ccccc13)CC2,%max,[14],45.1%
same,EC50,[12],> 10000 nM
CCn1c2ccccc2c2cc(C(=O)c3ccc(C)c4ccccc34)ccc21,EC50,[1],542 nM
same,inhibition,[2],53%
same,%max,[15],47.9%
same,%max,[13],45.3%
same,EC50,[3],698 nM
same,%max,[4],25%
same,Activity,[16],Active
same,EC50,[17],1690 nM
same,Activity,[18],Active
same,Activity,[19],Active
same,Activity,[20],Active
same,%max,[21],64.3%
same,IC50,[7],1400 nM
same,Activity,[22],Active
same,EC50,[8],2100 nM
same,EC50,[10],268 nM
same,EC50,[12],87 nM
CCn1c2ccccc2c2cc(C(=O)Cc3ccccc3)ccc21,%max,[13],14%
same,EC50,[12],> 10000 nM
CCn1c2ccccc2c2cc(C(=O)c3cccc4c3NCCC4)ccc21,%max,[23],-18%
same,EC50,[12],> 10000 nM
Cc1ccc(C(=O)n2c3ccccc3c3ccccc32)c2ccccc12,%max,[13],89.1%
same,EC50,[12],957 nM
CCn1c2ccccc2c2cc(C(=O)c3cccc4ncccc34)ccc21,EC50,[1],316 nM
same,inhibition,[2],91%
same,%max,[24],44.8%
same,EC50,[3],407 nM
same,Activity,[16],Active
same,EC50,[17],66 nM
same,Activity,[18],Active
same,Activity,[19],Active
same,Activity,[20],Active
same,%max,[21],58.9%
same,IC50,[7],890 nM
same,Activity,[22],Active
same,EC50,[8],3400 nM
same,%max,[25],53.9%
same,EC50,[10],335 nM
same,%max,[26],28.6%
same,inhibition,[27],61%
same,%max,[11],74.4%
same,EC50,[12],184 nM
CCn1c2ccccc2c2cc(C(=O)c3cccc4ccccc34)ccc21,%max,[13],72%
same,EC50,[12],1700 nM
CCCn1c2ccccc2c2cc(C(=O)c3ccc(C)c4ccccc34)ccc21,%max,[13],16.3%
same,EC50,[12],> 10000 nM
CCn1c2ccccc2c2cc(C(O)c3ccc(C)c4ccccc34)ccc21 (centres undefined),EC50,[1],630 nM
same,inhibition,[2],70%
same,%max,[15],56%
same,%max,[24],44%
same,EC50,[3],633 nM
same,%max,[28],30.8%
same,Activity,[16],Active
same,EC50,[17],101 nM
same,Activity,[18],Active
same,%max,[14],72.8%
same,Activity,[19],Active
same,Activity,[20],Active
same,IC50,[7],1600 nM
same,Activity,[22],Active
same,EC50,[8],6400 nM
same,EC50,[10],386 nM
same,%max,[29],50.6%
same,EC50,[12],560 nM
